Measurements: ChEMBL document CHEMBL3877241 (J Med Chem, 2016)
Activity calls are given as the source filed them. The calls are words filed in the database; no cut-off is given here.

Key:
Histone deacetylase 11 = Histone deacetylase 11 (Homo sapiens, UniProt Q96DB2); assay: Inhibition of human recombinant N-terminal His-tagged HDAC11 (1 to 347 residues) expressed in baculovirus infected insect cells preincubated with enzyme followed by fluorogenic Arg-His-Lys-Lys(Ac)-AMC substrate addition measured after 2 hrs by fluorescence assay relative to control
[1] = test system: Mast/stem cell growth factor receptor Kit (Homo sapiens), P10721 [V559D,T670I]; assay: Inhibition of human KIT (Y545 to D952 residues) V559D/T670I double mutant expressed in bacterial expression system assessed as residual activity at 100 nM by KINOMEScan assay relative to control
Method in brief: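 Done by DiscoveRx as an ATP-site binding panel covering 97 kinases across the kinome. It measures binding rather than inhibition of phosphate transfer. The compound was tested at 100 nM, and the result is expressed as percent of control binding.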

[2] = Antiproliferative activity against human MDA-MB-231 cells after 72 hrs by MTT assay; type: functional, cell-based; details: MDA-MB-231, 72 h
[3] = target: High affinity nerve growth factor receptor (Homo sapiens, UniProt P04629); assay: Inhibition of human NTRK1 (G475 to G790 residues) expressed in mammalian expression system by KINOMEScan assay
[4] = Antiproliferative activity against human Jurkat cells; type: functional, cell-based
[5] = Antiproliferative activity against mouse TAMH cells after 24 hrs by CellTiter-Glo assay; type: ADME, cell-based
[6] = target: T1, Tyrosine-protein kinase JAK2 (Homo sapiens, UniProt O60674); assay: Inhibition of JAK2 in IL-6-stimulated human KMS-12-BM cells assessed as suppression of STAT3 phosphorylation at TY705 residue at 1.5 uM pretreated for 3 hrs followed by IL-6 stimulation by immunoblot method
Method in brief: (§1)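 Cells (at least 3x10^6 per condition; KMS-12-BM or MOLM-14) pretreated with compound for 3 h, then stimulated with IL-6 10 ng/mL for 15 min. Cells lysed, equal protein run on SDS-PAGE and transferred to PVDF. Immunoblotted for p-STAT3 (Tyr705), with membranes re-probed for total STAT3. Reference JAK2 inhibitor control at 2 µM (KMS-12-BM) or 0.1 µM (MOLM-14).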

[7] = target: T1, Tyrosine-protein kinase JAK2; assay: Inhibition of JAK2 in IL-6-stimulated human MOLM14 cells assessed as suppression of STAT3 phosphorylation at TY705 residue at 1.5 uM pretreated for 3 hrs followed by IL-6 stimulation by immunoblot method; type: cell-based; details: MOLM-14; method in brief: as §1
MOLM-14 = assay: Induction of apoptosis in human MOLM14 cells assessed as late apoptotic cells at 1.5 uM after 48 hrs by Annexin-V FITC/propidium iodide staining based flow cytometry (reference value: 2.1 to 2.2%); type: functional
[8] = Half life in rat liver microsomes at 3 uM preincubated for 5 mins followed by NADPH addition by LC-MS/MS analysis; type: ADME
Method in brief: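 Male and female rat liver microsomes (0.3 mg protein/mL final) with compound at 3 μM final in 0.1 M phosphate buffer pH 7.4. Preincubated 5 min at 37 °C, then started with NADPH (1 mM final). Sampled at 0, 5, 10, 15, 30 and 45 min and quenched with cold acetonitrile containing internal standard. Read by LC-MS/MS; run in triplicate; midazolam (3 μM) as positive control.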

T1 sequence (O60674 whole entry): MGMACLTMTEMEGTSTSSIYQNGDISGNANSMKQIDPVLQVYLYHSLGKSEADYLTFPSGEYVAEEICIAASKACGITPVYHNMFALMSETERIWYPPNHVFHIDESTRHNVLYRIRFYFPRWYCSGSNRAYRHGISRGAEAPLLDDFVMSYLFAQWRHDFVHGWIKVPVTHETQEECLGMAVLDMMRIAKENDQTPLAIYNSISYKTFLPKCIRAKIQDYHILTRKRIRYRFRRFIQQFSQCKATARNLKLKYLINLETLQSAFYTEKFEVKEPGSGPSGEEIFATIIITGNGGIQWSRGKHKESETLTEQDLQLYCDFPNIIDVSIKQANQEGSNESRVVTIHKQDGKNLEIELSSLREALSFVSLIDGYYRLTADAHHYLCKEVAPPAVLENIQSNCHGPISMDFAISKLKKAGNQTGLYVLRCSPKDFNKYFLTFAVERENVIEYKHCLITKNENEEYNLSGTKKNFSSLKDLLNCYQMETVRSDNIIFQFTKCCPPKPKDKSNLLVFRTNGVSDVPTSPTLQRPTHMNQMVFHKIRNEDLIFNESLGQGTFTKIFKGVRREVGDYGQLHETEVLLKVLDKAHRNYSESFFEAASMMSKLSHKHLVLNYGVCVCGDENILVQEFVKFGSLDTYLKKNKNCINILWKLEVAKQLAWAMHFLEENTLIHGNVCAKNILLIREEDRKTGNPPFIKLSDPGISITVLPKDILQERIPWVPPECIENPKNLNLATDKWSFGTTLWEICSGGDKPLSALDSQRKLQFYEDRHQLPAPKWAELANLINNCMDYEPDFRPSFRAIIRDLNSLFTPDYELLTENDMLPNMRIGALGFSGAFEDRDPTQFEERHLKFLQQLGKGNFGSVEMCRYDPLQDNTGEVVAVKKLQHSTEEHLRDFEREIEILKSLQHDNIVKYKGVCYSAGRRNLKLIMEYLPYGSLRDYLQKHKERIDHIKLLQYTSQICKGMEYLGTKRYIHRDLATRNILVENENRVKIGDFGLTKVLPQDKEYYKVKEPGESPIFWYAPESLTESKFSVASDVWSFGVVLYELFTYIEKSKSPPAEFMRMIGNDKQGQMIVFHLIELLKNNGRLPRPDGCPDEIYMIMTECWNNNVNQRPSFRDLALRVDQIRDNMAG
Sequence of High affinity nerve growth factor receptor (P04629 whole entry, the tested form may be a part): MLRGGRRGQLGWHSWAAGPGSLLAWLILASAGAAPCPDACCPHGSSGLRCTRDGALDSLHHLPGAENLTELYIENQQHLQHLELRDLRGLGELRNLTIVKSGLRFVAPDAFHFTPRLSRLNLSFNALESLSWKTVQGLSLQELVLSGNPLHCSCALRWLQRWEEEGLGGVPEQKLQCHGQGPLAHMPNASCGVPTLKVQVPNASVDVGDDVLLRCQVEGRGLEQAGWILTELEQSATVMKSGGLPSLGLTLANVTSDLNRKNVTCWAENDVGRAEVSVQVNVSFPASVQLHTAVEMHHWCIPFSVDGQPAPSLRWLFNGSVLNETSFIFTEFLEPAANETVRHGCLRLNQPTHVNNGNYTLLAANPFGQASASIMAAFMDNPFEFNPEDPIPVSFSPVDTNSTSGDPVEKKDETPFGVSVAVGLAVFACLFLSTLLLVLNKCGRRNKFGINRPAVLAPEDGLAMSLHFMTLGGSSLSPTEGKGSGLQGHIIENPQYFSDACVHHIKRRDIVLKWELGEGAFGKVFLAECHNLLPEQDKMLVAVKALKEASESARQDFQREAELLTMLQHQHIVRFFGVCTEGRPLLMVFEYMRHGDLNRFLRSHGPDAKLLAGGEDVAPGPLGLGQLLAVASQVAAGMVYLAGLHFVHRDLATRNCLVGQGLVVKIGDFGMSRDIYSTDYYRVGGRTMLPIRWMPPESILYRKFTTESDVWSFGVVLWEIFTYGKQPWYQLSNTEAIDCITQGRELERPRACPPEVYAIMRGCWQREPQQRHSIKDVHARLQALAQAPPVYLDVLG
Sequence of Mast/stem cell growth factor receptor Kit (Homo sapiens), P10721 [V559D,T670I] (P10721 whole entry V559D/T670I, the tested form may be a part): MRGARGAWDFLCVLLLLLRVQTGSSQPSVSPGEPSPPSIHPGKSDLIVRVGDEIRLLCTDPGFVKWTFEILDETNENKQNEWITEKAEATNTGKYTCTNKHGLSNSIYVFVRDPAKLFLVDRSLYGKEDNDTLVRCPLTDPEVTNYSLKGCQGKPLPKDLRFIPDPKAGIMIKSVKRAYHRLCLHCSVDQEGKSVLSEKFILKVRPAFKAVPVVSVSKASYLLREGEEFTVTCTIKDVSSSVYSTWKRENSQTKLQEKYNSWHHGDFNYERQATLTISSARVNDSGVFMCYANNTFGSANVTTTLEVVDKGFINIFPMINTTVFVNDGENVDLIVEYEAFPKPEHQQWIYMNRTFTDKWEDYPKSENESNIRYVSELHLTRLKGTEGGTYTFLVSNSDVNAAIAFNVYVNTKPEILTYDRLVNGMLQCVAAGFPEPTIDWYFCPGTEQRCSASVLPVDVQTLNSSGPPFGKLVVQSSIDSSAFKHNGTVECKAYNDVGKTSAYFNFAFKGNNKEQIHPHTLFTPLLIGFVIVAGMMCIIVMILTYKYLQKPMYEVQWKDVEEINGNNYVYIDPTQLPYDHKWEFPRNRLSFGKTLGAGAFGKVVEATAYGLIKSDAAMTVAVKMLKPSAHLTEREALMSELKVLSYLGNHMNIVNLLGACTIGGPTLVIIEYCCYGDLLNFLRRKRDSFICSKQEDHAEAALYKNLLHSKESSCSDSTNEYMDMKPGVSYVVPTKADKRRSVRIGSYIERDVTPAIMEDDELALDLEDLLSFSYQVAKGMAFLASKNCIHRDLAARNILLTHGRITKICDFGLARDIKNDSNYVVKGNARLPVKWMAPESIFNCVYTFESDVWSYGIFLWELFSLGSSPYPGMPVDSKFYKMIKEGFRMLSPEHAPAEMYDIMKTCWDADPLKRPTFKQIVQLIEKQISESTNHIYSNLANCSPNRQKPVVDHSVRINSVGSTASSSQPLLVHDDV
Sequence of Histone deacetylase 11 (Q96DB2 whole entry, the tested form may be a part): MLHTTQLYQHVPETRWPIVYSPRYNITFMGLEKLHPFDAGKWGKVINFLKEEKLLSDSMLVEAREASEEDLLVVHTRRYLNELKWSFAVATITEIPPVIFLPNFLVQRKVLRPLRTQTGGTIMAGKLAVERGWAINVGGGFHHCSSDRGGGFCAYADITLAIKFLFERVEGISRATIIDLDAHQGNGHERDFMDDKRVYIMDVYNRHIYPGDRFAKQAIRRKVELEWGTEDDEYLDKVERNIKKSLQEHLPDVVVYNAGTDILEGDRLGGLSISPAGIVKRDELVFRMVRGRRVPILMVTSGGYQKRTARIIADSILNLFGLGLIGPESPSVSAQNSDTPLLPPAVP

`O=C(CCCCCCOc1ccc2cc1COC/C=C/COCc1cccc(c1)-c1ccnc(n1)N2)NO` showed an IC50 (Histone deacetylase 11) of 0.93 µM, an Activity [1] of 31% and an IC50 [2] of 1.43 µM. It also gave an IC50 [3] of 1 to 10 µM, an IC50 [4] of 1.19 µM and an IC50 [5] of 9.57 µM. For the same molecule, the inhibition [6] was “Active”, the inhibition [7] was “Active” and the Activity (MOLM-14) was 13%. It also gave a half-life at 3 µM [8] of 17.3 to 26.3 min.
